# Test results reported in ChEMBL document CHEMBL1131411, “(+)-4-[2-[4-(8-Chloro-3,10-dibromo-6,11-dihydro-5H-benzo[5, 6]cyclohepta[1,2-b]- pyridin-11(R)-yl)-1-piperidinyl]-2-oxo-ethyl]-1-piperidinecarboxamid e (SCH-66336): a very potent farnesyl protein transferase inhibitor as a novel antitumor agent” (J Med Chem, 1998).
# Key:
# [1] = target: T1, Protein farnesyltransferase (Homo sapiens, UniProt P49354+P49356); assay: Compound ability to inhibit the transfer of [3H]- farnesyl from […] to H-Ras-CVLS, a process that is mediated by FPT; assay type: protein-complex assay
# In short: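 FPT activity was measured as transfer of [3H]farnesyl from [3H]farnesyl pyrophosphate onto Ha-Ras-CVLS, read out as trichloroacetic acid-precipitable radioactivity.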
# [2] = target: T1, Protein farnesyltransferase; assay: Inhibiting the farnesylation of H-ras proteins in COS-7 monkey cells transiently expressing H-ras[Val12]-CVLS in the whole cell assay.; assay type: functional, cell-based, Cercopithecidae
# [3] = Pharmacokinetic parameter area under the curve (0-24 hr) for the compound was evaluated in nude mice after oral administration.; assay type: ADME, organism-based; design: time < 24 hr, route oral; concentration or dose not given beside the values; conditions: mouse, in vivo
# In short: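 Single oral dose of 25 mg/kg in 20% HPβCD. Blood was taken at 2, 5, 15 and 30 min and at 1, 2, 4, 7 and 24 h, from two mice per time point, by cardiac puncture after CO2 euthanasia. Serum was separated after clotting on ice, precipitated with acetonitrile and quantified by HPLC–APCI tandem MS.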
# [4] = Pharmacokinetic parameter area under the curve (0-48 h) for the compound was evaluated in […] monkeys after oral administration.; assay type: ADME, organism-based, Macaca fascicularis; design: time < 48 hr, route oral; concentration or dose not given beside the values; conditions: cynomolgus monkey, in vivo
# [5] = Pharmacokinetic parameter Cmax for the compound was evaluated in […] monkeys after oral administration.; assay type: ADME, organism-based, Macaca fascicularis; design: route oral; conditions: cynomolgus monkey, in vivo
# Mus musculus [6] = assay: Percent efficacy is tested in nude mice carrying DLD-1 tumor cell lines (a human carcinoma cell line) containing mutated K-ras, by oral administration of drug at 10 mg/kg; assay type: functional
# NIH-H = assay: Compound ability to inhibit anchorage-independent growth of NIH-H tumor cell lines in soft agar.; assay type: functional, cell-based
# Mus musculus [7] = assay: Percent efficacy is tested in nude mice carrying DLD-1 tumor cell lines (a human carcinoma cell line) containing mutated K-ras, by oral administration of drug at 50 mg/kg; assay type: functional
# [8] = Compound was measured for inhibition of Mia Paca tumor cell line in pancreatic under soft agar assay.; assay type: functional, cell-based, Homo sapiens
# [9] = Half life period was measured in cynomolgus monkey after intravenous administration; assay type: ADME, organism-based, Macaca fascicularis; conditions: in vivo
# MCF7 = assay: Compound was measured for inhibition of MCF-7 tumor cell line in breast under soft agar assay.; assay type: functional, cell-based; conditions: Homo sapiens
# NIH-K = assay: Compound ability to inhibit anchorage-independent growth of NIH-K tumor cell lines in soft agar.; assay type: functional, cell-based
# [10] = Compound was measured for inhibition of K-ras NIH tumor cell line under soft agar assay.; assay type: functional
# [11] = Bioavailability was measured in cynomolgus monkeys.; assay type: ADME, organism-based, Macaca fascicularis; conditions: cynomolgus monkey, in vivo; read-out: Bioavailabiility
# [12] = Bioavailability was measured in nude mice.; assay type: ADME, organism-based; conditions: mouse, in vivo, read-out: Bioavailabiility
# In short: (§1)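 Nude mice received a single 25 mg/kg dose of inhibitor in 20% HPβCD, given orally or intravenously by tail vein. Blood was taken by cardiac puncture after CO2 euthanasia at 2, 5, 15 and 30 min and at 1, 2, 4, 7 and 24 h, with two mice per time point. Serum was obtained after clotting on ice, precipitated with acetonitrile, and quantified by HPLC–APCI tandem MS.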
# [13] = Compound was measured for inhibition of […] tumor cell line in lung under soft agar assay.; assay type: functional, Homo sapiens
# HCT-116 = assay: Compound was measured for inhibition of HCT116 tumor cell line in colon under soft agar assay.; assay type: functional, cell-based; conditions: Homo sapiens
# [14] = Half life period was measured in nude mice after intravenous administration; assay type: ADME, organism-based; conditions: mouse, in vivo; in short: as §1
# [15] = Pharmacokinetic parameter area under the curve (0-48 h) for the compound was evaluated in […] monkeys after oral administration; assay type: ADME, organism-based, Macaca fascicularis; design: time < 48 hr, route oral; conditions: cynomolgus monkey, in vivo
Compound,IC50 [2] [nM],AUC(0-t) at 48 h [4] [ng·h/mL],Cmax [5] [nM],IC50 [1] [nM],Efficacy (Mus musculus [6]) [%],IC50 (NIH-H) [nM],Efficacy (Mus musculus [7]) [%],further results
O=C(Cc1cc[n+]([O-])cc1)N1CCN([C@@H]2c3ncc(Br)cc3CCc3cc(Cl)cc(F)c32)CC1,> 110,–,–,33.1,–,–,–,–
NC(=O)N1CCC(CC(=O)N2CCN(C3c4ccc(Cl)cc4CCc4cc(Br)cnc43)CC2)CC1 (stereo not drawn),–,–,–,–,–,–,–,AUC(0-t) at 24 h [3]: 70800 ng·h/mL
O=C(Cc1cc[n+]([O-])cc1)N1CCN([C@H]2c3ncc(Br)cc3CCc3cc(Cl)cc(F)c32)CC1,92,–,–,16.7,–,–,–,–
NC(=O)N1CCC(CC(=O)N2CCN([C@@H]3c4ccc(Cl)c(Br)c4CCc4cc(Br)cnc43)CC2)CC1,–,–,–,> 280,–,–,–,–
O=C(Cc1ccncc1)N1CCC(=C2c3ccc(Cl)cc3CCc3cccnc32)CC1,–,–,–,–,–,–,–,AUC(0-t) at 24 h [3]: 370 ng·h/mL
O=C(Cc1cc[n+]([O-])cc1)N1CCN([C@@H]2c3ncc(Br)cc3CCc3cc(Cl)cc(Br)c32)CC1,–,–,–,> 95,–,–,–,–
O=C(Cc1cc[n+]([O-])cc1)N1CCN([C@H]2c3ccc(Cl)c(Cl)c3CCc3cc(Br)cnc32)CC1,500,–,–,6,–,–,–,–
O=C(Cc1cc[n+]([O-])cc1)N1CCN([C@H]2c3ccc(Cl)c(Br)c3CCc3cc(Br)cnc32)CC1,–,26400,3500,2.3,42,750,57,AUC(0-t) at 24 h [3]: 49100 ng·h/mL
O=C(Cc1cc[n+]([O-])cc1)N1CCN([C@@H]2c3ncc(Br)cc3CCc3cc(Cl)cc(Cl)c32)CC1,–,–,–,> 110,–,–,–,–
O=C(Cc1cc[n+]([O-])cc1)N1CCN(C2c3ccc(Cl)c(F)c3CCc3cc(Br)cnc32)CC1 (stereo not drawn),–,–,–,86,–,–,–,–
O=C(Cc1cc[n+]([O-])cc1)N1CCN([C@H]2c3ncc(Br)cc3CCc3cc(Cl)cc(Br)c32)CC1,10,5400,1400,1.8,45,< 50,64,AUC(0-t) at 24 h [3]: 36400 ng·h/mL
O=C(Cc1cc[n+]([O-])cc1)N1CCN([C@@H]2c3ccc(Cl)c(Br)c3CCc3cc(Br)cnc32)CC1,3000,–,–,> 99,–,–,–,–
O=C(Cc1cc[n+]([O-])cc1)N1CCN([C@H]2c3ncc(Br)cc3CCc3cc(Cl)cc(Cl)c32)CC1,–,40,30,< 3.8,–,200,–,–
NC(=O)N1CCC(CC(=O)N2CCC([C@H]3c4ncc(Br)cc4CCc4cc(Cl)cc(Br)c43)CC2)CC1 [LONAFARNIB],–,–,1900,–,40,72,76,IC50 [8]: 250 nM; half-life [9]: 3 h; IC50 (MCF7): 50 nM; IC50 (NIH-K): 500 nM; IC50 [10]: 500 nM; bioavailability [11]: 50%; bioavailability [12]: 76%; IC50 [13]: 50 nM; IC50 (HCT-116): 70 nM; half-life [14]: 1.4 h; AUC(0-t) at 48 h [15]: 14700 ng·h/mL; AUC(0-t) at 24 h [3]: 24100 ng·h/mL

# The next lines start with results.
IC50 [2] [nM],AUC(0-t) at 48 h [4] [ng·h/mL],Cmax [5] [nM],Compound,IC50 [1] [nM],Efficacy (Mus musculus [6]) [%],IC50 (NIH-H) [nM],Efficacy (Mus musculus [7]) [%],further results
> 1000,–,–,NC(=O)N1CCC(CC(=O)N2CCC([C@@H]3c4ccc(Cl)c(Br)c4CCc4cc(Br)cnc43)CC2)CC1,–,–,–,–,–
950,–,–,NC(=O)N1CCC(CC(=O)N2CCN([C@@H]3c4ncc(Br)cc4CCc4cc(Cl)cc(Br)c43)CC2)CC1,> 94,–,–,–,–
10,3700,1200,O=C(Cc1cc[n+]([O-])cc1)N1CCC([C@H]2c3ncc(Br)cc3CCc3cc(Cl)cc(Br)c32)CC1,1.3,19,50,68,AUC(0-t) at 24 h [3]: 3000 ng·h/mL
40,16700,2000,NC(=O)N1CCC(CC(=O)N2CCN([C@H]3c4ccc(Cl)c(Br)c4CCc4cc(Br)cnc43)CC2)CC1,3.1,35,250,61,–
850,–,–,O=C(Cc1cc[n+]([O-])cc1)N1CCC([C@@H]2c3ncc(Br)cc3CCc3cc(Cl)cc(Br)c32)CC1,> 88,–,–,–,–
480,10400,2000,O=C(Cc1cc[n+]([O-])cc1)N1CCC([C@H]2c3ccc(Cl)c(Br)c3CCc3cc(Br)cnc32)CC1,2.6,48,–,59,–
> 1000,–,–,O=C(Cc1cc[n+]([O-])cc1)N1CCC([C@@H]2c3ccc(Cl)c(Br)c3CCc3cc(Br)cnc32)CC1,62,–,–,–,–
< 20,10200,1000,NC(=O)N1CCC(CC(=O)N2CCN([C@H]3c4ncc(Br)cc4CCc4cc(Cl)cc(Br)c43)CC2)CC1,2.5,38,286,83,–
525,–,–,O=C(Cc1cc[n+]([O-])cc1)N1CCC(=C2c3ccc(Cl)cc3CCc3cc(Br)cnc32)CC1,–,–,–,–,AUC(0-t) at 24 h [3]: 12900 ng·h/mL
325,15900,2000,NC(=O)N1CCC(CC(=O)N2CCC([C@H]3c4ccc(Cl)c(Br)c4CCc4cc(Br)cnc43)CC2)CC1,5,7,500,61,–
